Source: ChEMBL document CHEMBL3046615, “Isolation of nematicidal compounds from Tagetes patula L. yellow flowers: structure-activity relationship studies against cyst nematode Heterodera zeae infective stage larvae” (2011)
Activity calls are given as the source filed them. The rule behind the calls is not given here.

Key:
[1] = system: Heterodera zeae; assay: Nematicidal activity against Heterodera zeae infective stage larvae assessed as nematode mortality at 0.5% under light conditions measured 72 hr post dose by stereoscopic microscopy; assay type: functional
How it was run: (§1)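 Freshly hatched H. zeae second-stage juveniles, 100 per Petri plate, three replicates. Samples in MeOH, DMSO or water were tested in glass cavity blocks; petroleum ether samples were dried onto the block and larvae transferred on agar pieces. Percentages are dilutions of 30 mg/mL stocks (extracts/fractions) or 1 mg/mL stocks (pure compounds). Incubated at 28 ± 2 °C in light or dark box; mortality averaged over three replicates.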

[2] = system: Heterodera zeae; assay: Nematicidal activity against Heterodera zeae infective stage larvae assessed as nematode mortality at 0.5% under light conditions measured 48 hr post dose by stereoscopic microscopy; assay type: functional; how it was run: as §1
[3] = system: Heterodera zeae; assay: Nematicidal activity against Heterodera zeae infective stage larvae assessed as nematode mortality at 1% under dark conditions measured 24 hr post dose by stereoscopic microscopy; assay type: functional; how it was run: as §1
[4] = system: Heterodera zeae; assay: Nematicidal activity against Heterodera zeae infective stage larvae assessed as nematode mortality at 0.125% under light conditions measured 48 hr post dose by stereoscopic microscopy; assay type: functional; how it was run: as §1
[5] = system: Heterodera zeae; assay: Nematicidal activity against Heterodera zeae infective stage larvae assessed as nematode mortality at 0.25% under light conditions measured 48 hr post dose by stereoscopic microscopy; assay type: functional; how it was run: as §1
[6] = system: Heterodera zeae; assay: Nematicidal activity against Heterodera zeae infective stage larvae assessed as nematode mortality at 0.125% under light conditions measured 24 hr post dose by stereoscopic microscopy; assay type: functional; how it was run: as §1
[7] = system: Heterodera zeae; assay: Nematicidal activity against Heterodera zeae infective stage larvae assessed as nematode mortality at 0.25% under light conditions measured 24 hr post dose by stereoscopic microscopy; assay type: functional; how it was run: as §1
[8] = system: Heterodera zeae; assay: Nematicidal activity against Heterodera zeae infective stage larvae assessed as nematode mortality at 0.5% under light conditions measured 24 hr post dose by stereoscopic microscopy; assay type: functional; how it was run: as §1
[9] = system: Heterodera zeae; assay: Nematicidal activity against Heterodera zeae infective stage larvae assessed as nematode mortality at 1% under light conditions measured 24 hr post dose by stereoscopic microscopy; assay type: functional; how it was run: as §1
[10] = system: Heterodera zeae; assay: Nematicidal activity against Heterodera zeae infective stage larvae assessed as nematode mortality at 0.125% under dark conditions measured 5 to 60 min post dose by stereoscopic microscopy; assay type: functional, organism-based
How it was run: (§2)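 H. zeae freshly hatched second-stage juveniles, 100 per plate, three replicates, at 28 ± 2 °C under light or in a dark box. Dilutions are % of a stock: 30 mg/mL for extracts/fractions, 1 mg/mL for pure compounds. Methanol-, DMSO- or water-soluble samples were tested in glass cavity blocks. Petroleum ether-soluble samples were air-dried in the block and covered with agar pieces bearing cultured larvae. Mortality was followed over 5–60 min; each value is the mean of three experiments.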

[11] = system: Heterodera zeae; assay: Nematicidal activity against Heterodera zeae infective stage larvae assessed as nematode mortality at 0.25% under dark conditions measured 5 to 60 min post dose by stereoscopic microscopy; assay type: functional, organism-based; how it was run: as §2
[12] = system: Heterodera zeae; assay: Nematicidal activity against Heterodera zeae infective stage larvae assessed as nematode mortality at 0.5% under dark conditions measured 5 to 60 min post dose by stereoscopic microscopy; assay type: functional, organism-based; how it was run: as §2
[13] = system: Heterodera zeae; assay: Nematicidal activity against Heterodera zeae infective stage larvae assessed as nematode mortality at 1% under dark conditions measured 5 to 60 min post dose by stereoscopic microscopy; assay type: functional, organism-based; how it was run: as §2
[14] = system: Heterodera zeae; assay: Nematicidal activity against Heterodera zeae infective stage larvae assessed as nematode mortality at 2% under dark conditions measured 5 to 60 min post dose by stereoscopic microscopy; assay type: functional, organism-based; how it was run: as §2
[15] = system: Heterodera zeae; assay: Nematicidal activity against Heterodera zeae infective stage larvae assessed as nematode mortality at 5% under dark conditions measured 5 to 60 min post dose by stereoscopic microscopy; assay type: functional, organism-based; how it was run: as §2
[16] = system: Heterodera zeae; assay: Nematicidal activity against Heterodera zeae infective stage larvae assessed as nematode mortality at 0.125% under light conditions measured 5 to 60 min post dose by stereoscopic microscopy; assay type: functional, organism-based; how it was run: as §2
[17] = system: Heterodera zeae; assay: Nematicidal activity against Heterodera zeae infective stage larvae assessed as nematode mortality at 0.25% under light conditions measured 5 to 60 min post dose by stereoscopic microscopy; assay type: functional, organism-based; how it was run: as §2
[18] = system: Heterodera zeae; assay: Nematicidal activity against Heterodera zeae infective stage larvae assessed as nematode mortality at 0.5% under light conditions measured 5 to 60 min post dose by stereoscopic microscopy; assay type: functional, organism-based; how it was run: as §2
[19] = system: Heterodera zeae; assay: Nematicidal activity against Heterodera zeae infective stage larvae assessed as nematode mortality at 1% under light conditions measured 5 to 60 min post dose by stereoscopic microscopy; assay type: functional, organism-based; how it was run: as §2
[20] = system: Heterodera zeae; assay: Nematicidal activity against Heterodera zeae infective stage larvae assessed as nematode mortality at 2% under light conditions measured 5 to 60 min post dose by stereoscopic microscopy; assay type: functional, organism-based; how it was run: as §2
[21] = system: Heterodera zeae; assay: Nematicidal activity against Heterodera zeae infective stage larvae assessed as nematode mortality at 5% under light conditions measured 5 to 60 min post dose by stereoscopic microscopy; assay type: functional, organism-based; how it was run: as §2
[22] = system: Heterodera zeae; assay: Nematicidal activity against Heterodera zeae infective stage larvae assessed as nematode mortality at 0.125% under dark conditions measured 48 hr post dose by stereoscopic microscopy; assay type: functional; how it was run: as §1
[23] = system: Heterodera zeae; assay: Nematicidal activity against Heterodera zeae infective stage larvae assessed as nematode mortality at 0.25% under dark conditions measured 48 hr post dose by stereoscopic microscopy; assay type: functional; how it was run: as §1
[24] = system: Heterodera zeae; assay: Nematicidal activity against Heterodera zeae infective stage larvae assessed as nematode mortality at 0.125% under dark conditions measured 24 hr post dose by stereoscopic microscopy; assay type: functional; how it was run: as §1
[25] = system: Heterodera zeae; assay: Nematicidal activity against Heterodera zeae infective stage larvae assessed as nematode mortality at 0.25% under dark conditions measured 24 hr post dose by stereoscopic microscopy; assay type: functional; how it was run: as §1
[26] = system: Heterodera zeae; assay: Nematicidal activity against Heterodera zeae infective stage larvae assessed as nematode mortality at 0.5% under dark conditions measured 24 hr post dose by stereoscopic microscopy; assay type: functional; how it was run: as §1
[27] = system: Heterodera zeae; assay: Nematicidal activity against Heterodera zeae infective stage larvae assessed as nematode mortality at 1% under dark conditions measured 72 hr post dose by stereoscopic microscopy; assay type: functional; how it was run: as §1
[28] = system: Heterodera zeae; assay: Nematicidal activity against Heterodera zeae infective stage larvae assessed as nematode mortality at 1% under dark conditions measured 48 hr post dose by stereoscopic microscopy; assay type: functional; how it was run: as §1
[29] = system: Heterodera zeae; assay: Nematicidal activity against Heterodera zeae infective stage larvae assessed as nematode mortality at 1% under light conditions measured 72 hr post dose by stereoscopic microscopy; assay type: functional; how it was run: as §1
[30] = system: Heterodera zeae; assay: Nematicidal activity against Heterodera zeae infective stage larvae assessed as nematode mortality at 1% under light conditions measured 48 hr post dose by stereoscopic microscopy; assay type: functional; how it was run: as §1
[31] = system: Heterodera zeae; assay: Nematicidal activity against Heterodera zeae infective stage larvae assessed as nematode mortality at 0.125% under dark conditions measured 72 hr post dose by stereoscopic microscopy; assay type: functional; how it was run: as §1
[32] = system: Heterodera zeae; assay: Nematicidal activity against Heterodera zeae infective stage larvae assessed as nematode mortality at 0.25% under dark conditions measured 72 hr post dose by stereoscopic microscopy; assay type: functional; how it was run: as §1
[33] = system: Heterodera zeae; assay: Nematicidal activity against Heterodera zeae infective stage larvae assessed as nematode mortality at 0.5% under dark conditions measured 72 hr post dose by stereoscopic microscopy; assay type: functional; how it was run: as §1
[34] = system: Heterodera zeae; assay: Nematicidal activity against Heterodera zeae infective stage larvae assessed as nematode mortality at 0.5% under dark conditions measured 48 hr post dose by stereoscopic microscopy; assay type: functional; how it was run: as §1
[35] = system: Heterodera zeae; assay: Nematicidal activity against Heterodera zeae infective stage larvae assessed as nematode mortality at 0.125% under light conditions measured 72 hr post dose by stereoscopic microscopy; assay type: functional; how it was run: as §1
[36] = system: Heterodera zeae; assay: Nematicidal activity against Heterodera zeae infective stage larvae assessed as nematode mortality at 0.25% under light conditions measured 72 hr post dose by stereoscopic microscopy; assay type: functional; how it was run: as §1

Row | Structure (SMILES) | mortality [1] [%] | mortality [2] [%] | mortality [3] [%] | mortality [4] [%] | mortality [5] [%] | mortality [6] [%] | mortality [7] [%] | mortality [8] [%] | mortality [9] [%] | Activity [10] | Activity [11] | Activity [12] | Activity [13] | Activity [14] | Activity [15] | Activity [16] | Activity [17] | Activity [18] | Activity [19] | Activity [20] | further results
1 | O=C(O)c1ccccc1 [BENZOIC ACID] | 40 | 10 | 0 | 0 | 0 | 0 | 0 | 0 | 0 | inactive | inactive | inactive | inactive | inactive | inactive | inactive | inactive | inactive | inactive | inactive | Activity [21]: inactive; mortality [22]: 0%; mortality [23]: 10%; mortality [24]: 0%; mortality [25]: 0%; mortality [26]: 0%; mortality [27]: 80%; mortality [28]: 70%; mortality [29]: 70%; mortality [30]: 50%; mortality [31]: 0%; mortality [32]: 50%; mortality [33]: 80%; mortality [34]: 50%; mortality [35]: 0%; mortality [36]: 0%
2 | CCCCCCCCCCCCCCCC(=O)O [PALMITIC ACID] | 70 | 50 | 80 | 0 | 10 | 0 | 0 | 0 | 0 | inactive | inactive | inactive | inactive | inactive | inactive | inactive | inactive | inactive | inactive | inactive | Activity [21]: inactive; mortality [22]: 0%; mortality [23]: 20%; mortality [24]: 0%; mortality [25]: 0%; mortality [26]: 0%; mortality [27]: 80%; mortality [28]: 80%; mortality [29]: 80%; mortality [30]: 70%; mortality [31]: 50%; mortality [32]: 70%; mortality [33]: 70%; mortality [34]: 50%; mortality [35]: 0%; mortality [36]: 50%
3 | COc1c(O)cc2oc(-c3ccc(O)c(O)c3)c(O)c(=O)c2c1O [PATULETIN] | 100 | 20 | 20 | 50 | 70 | 20 | 20 | 20 | 40 | inactive | inactive | inactive | inactive | inactive | inactive | inactive | inactive | inactive | inactive | inactive | Activity [21]: inactive; mortality [22]: 0%; mortality [23]: 10%; mortality [24]: 0%; mortality [25]: 0%; mortality [26]: 0%; mortality [27]: 60%; mortality [28]: 60%; mortality [29]: 100%; mortality [30]: 40%; mortality [31]: 0%; mortality [32]: 10%; mortality [33]: 20%; mortality [34]: 20%; mortality [35]: 100%; mortality [36]: 100%
